In the library only some 1.7% were active in any assay of this set; here they are far more common.
IDE inh: inhibitors of human insulin-degrading enzyme in cells; P14735; HEK cells, FAbetaB cleavage, fluorescence polarization; inhibition, % at 5.59 µM; 320,000 compounds, 0.41% hits;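 active = percent inhibition above the average of all tested compounds plus 3 SD, set per screening campaign, cut at about 16% in these data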;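 note: IDE supplied by intact live HEK cells; FP after avidin binding of uncleaved biotin substrate so inhibition keeps polarization high; 0% = DMSO wells and 100% = 60 µM reference IDE inhibitor Ii1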
TPT1 inhibitor: inhibitors of Candida albicans tRNA 2'-phosphotransferase TPT1; inhibition, % at 5 µM; 300,000 compounds, 0.81% hits; recombinant caTPT1, FP RNA substrate dephosphorylation; AID 1962;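 active = inhibition above the mean of all tested compounds plus 3 SD, set per screening campaign, cut at about 24% in these data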;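 note: plate controls were DMSO alone for no effect and ferristatin control at 100 nM for full effect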
CSN inh: CSN deneddylation inhibition; inhibition, % at 12.5 µM; 360,000 compounds, 0.38% hits; Purified CSN, SCF-Nedd8-OG deneddylation, fluorescence polarization; Q92905; AID 651999;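 active = pattern-corrected inhibition above about 35%, with an unprinted fluorescence ratio check between 0.5 and 1.5, limit read from the data, passing the limit was not always enough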;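 note: 0% = enzyme with substrate and 100% = substrate without enzyme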
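Test system: Human Csn5 produced in HEK293T cells | Compound: 12.5 µM single point | Times: 90 min, room temperature | Signal: Fluorescence polarization readout | Read-out basis: % inhibition of substrate cleavage by Csn5 | Controls: no-enzyme wells high, enzyme-with-substrate wells low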
IDE act: activators of human insulin-degrading enzyme in cells. P14735. activation, % at 5.96 µM. HEK cells, FAbeta-B cleavage, fluorescence polarization; 0% vehicle, 100% cell-free pure enzyme wells. 340,000 compounds, 0.073% hits;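 active = activation above the mean of all tested compounds plus 3 SD, set per screening campaign, cut at about 17% in these data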
HNF4A DNA FP: change in binding of human HNF4 alpha to DNA; P41235; HNF4a-FITC DNA binding, fluorescence polarization, 1 h; 360,000 compounds, 0.3% hits; AID 1224865; activity change, % at 10 µM; in the data active = activity change above about 30%, passing the limit was not always enough
Rpn11 block: blocks the human proteasome subunit Rpn11; human 26S proteasome, Ub4-pepOG fluorescence polarization; 20S core pre-blocked with epoxomicin; calls only at 20 µM; 360,000 compounds, 0.59% hits; AID 588493;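 active = inhibition at 20 µM, scaled to each plate's controls, above about 33%, limit read from the data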
Rpn11 confirm: confirmation of human proteasome Rpn11 inhibitors. shares compounds with Rpn11 block. purified human 26S proteasome, Ub4-pepOG fluorescence polarization; proteasome pretreated with epoxomicin. inhibition, % at 20 µM. 1,900 compounds, 29% hits. AID 602318
MMP-2 counter: blocks human MMP-2, flagging nonselective RPN11 hits; shares compounds with Rpn11 block; recombinant MMP-2, FRET peptide cleavage fluorescence; inhibition, % at 20 µM; 1,900 compounds, 4% hits; AID 602330;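 note: human MMP-2 activated beforehand with APMA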
Target sequence (P08253 whole entry, looked up): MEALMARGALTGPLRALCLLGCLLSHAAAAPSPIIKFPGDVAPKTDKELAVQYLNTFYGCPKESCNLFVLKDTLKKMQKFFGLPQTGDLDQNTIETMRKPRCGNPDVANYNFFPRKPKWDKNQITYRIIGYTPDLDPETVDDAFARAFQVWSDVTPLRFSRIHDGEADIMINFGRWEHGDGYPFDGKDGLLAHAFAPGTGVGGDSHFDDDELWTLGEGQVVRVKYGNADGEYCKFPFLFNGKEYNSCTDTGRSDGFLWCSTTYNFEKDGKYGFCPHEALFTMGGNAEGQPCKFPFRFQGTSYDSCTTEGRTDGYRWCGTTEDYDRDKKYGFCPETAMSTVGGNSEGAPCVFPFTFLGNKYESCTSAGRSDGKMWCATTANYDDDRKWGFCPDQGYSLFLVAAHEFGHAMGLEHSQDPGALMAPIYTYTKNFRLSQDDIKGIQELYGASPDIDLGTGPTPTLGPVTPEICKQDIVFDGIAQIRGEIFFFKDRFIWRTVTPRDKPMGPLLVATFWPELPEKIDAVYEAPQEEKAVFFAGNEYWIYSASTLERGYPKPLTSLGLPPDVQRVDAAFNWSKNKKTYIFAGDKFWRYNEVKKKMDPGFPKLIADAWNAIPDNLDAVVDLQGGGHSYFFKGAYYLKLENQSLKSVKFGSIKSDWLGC
Thrombin inh: thrombin (bovine) inhibition counter-screen; inhibition, % at 20 µM; shares compounds with Rpn11 block; bovine thrombin cleavage of Ub4-pepOG, fluorescence polarization; 1,900 compounds, 13% hits;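 active = mean inhibition at least 40% at 20 µM, or signal 3 deviations below plate average, so some actives read negative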;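 note: plate controls were thrombin with DMSO for no effect and buffer wells lacking thrombin for full effect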
* hit, by the source's call. Cut-off read from the data, not from the text of the source, unless noted: active = inhibition above about 40%; inactive = the rest.

How did CCOC(=O)Cn1c(=NC(=O)c2nc3ccccc3s2)sc2cc(S(N)(=O)=O)ccc21 do in these assays?
IDE inh: 2; TPT1 inhibitor: -1; CSN inh: 2; IDE act: 9; HNF4A DNA FP: -1; Rpn11 block: active; Rpn11 confirm: 7; MMP-2 counter: -16; Thrombin inh: -5

How did Cc1cccn2c(=O)c3cc(C(=O)NC4CCCC4)c(=N)n(C4CCCC4)c3nc12 do in these assays?
IDE inh: -6; TPT1 inhibitor: -1; CSN inh: -4; IDE act: 2; HNF4A DNA FP: 10; Rpn11 block: active; Rpn11 confirm: 2; MMP-2 counter: -37; Thrombin inh: -1

How did Cc1ccc(S(=O)(=O)N2CCC(C(=O)N3CCN(c4ccccn4)CC3)CC2)cc1C do in these assays?
CSN inh: -4; HNF4A DNA FP: 0; Rpn11 block: inactive

What do the screens show for `O=C1N(c2ccccc2)CCN1c1ccccc1`?
IDE inh: 4; TPT1 inhibitor: -4; CSN inh: -2; IDE act: 5; HNF4A DNA FP: -3; Rpn11 block: inactive

Results for COC(=O)c1sc(N2C(=O)C(O)=C(C(=O)c3ccc(C)o3)C2c2ccc(F)cc2)nc1C (configuration not stated) ?
IDE inh: 2; TPT1 inhibitor: 26*; CSN inh: 30; IDE act: -4; HNF4A DNA FP: 16; Rpn11 block: active; Rpn11 confirm: 16; MMP-2 counter: 14; Thrombin inh: -3

What do the screens show for `O=[N+]([O-])c1ccc(-c2ccc(/C=N/Nc3nc(N4CCCCC4)nc(N4CCCCC4)n3)o2)cc1`?
CSN inh: 10; HNF4A DNA FP: 19; Rpn11 block: active; Rpn11 confirm: -1; MMP-2 counter: -20; Thrombin inh: -14

How did O=C(CSCc1ccc(Cl)cc1)N/N=C/c1ccc(Cl)cc1Cl do in these assays?
IDE inh: 2; TPT1 inhibitor: 0; CSN inh: -2; IDE act: 3; HNF4A DNA FP: 0; Rpn11 block: inactive

Results for Cn1c(=O)oc2cc(S(=O)(=O)N3CCc4ccccc43)ccc21 ?
IDE inh: 2; TPT1 inhibitor: 6; CSN inh: 0; IDE act: -3; HNF4A DNA FP: -1; Rpn11 block: inactive

What do the screens show for `COc1cccc(N(CC(=O)O)S(=O)(=O)c2ccccc2)c1`?
IDE inh: 3; TPT1 inhibitor: 0; CSN inh: 5; IDE act: -1; HNF4A DNA FP: 2; Rpn11 block: inactive

What do the screens show for `CC(C)NC(=O)c1ccc(S(=O)(=O)N(C)C)cc1`?
IDE inh: -2; TPT1 inhibitor: 0; CSN inh: -4; IDE act: -1; HNF4A DNA FP: -9; Rpn11 block: active; Rpn11 confirm: -22; MMP-2 counter: -24; Thrombin inh: -9

Results for CC(C(=O)Nc1ccc(C(=O)O)c(O)c1)N1C(=O)/C(=C\c2ccco2)SC1=S (configuration not stated) ?
IDE inh: 12; TPT1 inhibitor: 15; CSN inh: 53*; IDE act: -5; HNF4A DNA FP: -14; Rpn11 block: active; Rpn11 confirm: 45*; MMP-2 counter: 34; Thrombin inh: -6

What do the screens show for `Cc1cc(C(=O)N/N=C/c2ccc(OC(=O)c3ccccc3Br)cc2)n[nH]1`?
IDE inh: 12; TPT1 inhibitor: 0; CSN inh: 8; IDE act: -16; HNF4A DNA FP: 0; Rpn11 block: inactive

Results for CN(C)c1[nH]c(=O)c(C#N)c2c1CCN2Cc1ccccc1 ?
IDE inh: 4; TPT1 inhibitor: 0; CSN inh: 0; IDE act: 1; HNF4A DNA FP: 1; Rpn11 block: inactive
